Assay results gathered from unrelated publications.
Protocols differ between the studies behind these lines. pIC50: −log10 of the molar value.
ABCB1: ATP-dependent translocase ABCB1 (ABCB1, Homo sapiens, UniProt P08183)

| Structure (SMILES) | target or system | test | system | setting | quantity | value |
| --- | --- | --- | --- | --- | --- | --- |
| CC(C)CCC[C@@H](C)[C@H]1CC[C@H]2[C@@H]3CC=C4C[C@@H](OC(=O)CCC(=O)NCCCC[C@H](NC(=O)[C@H]5CCCN5C(=O)[C@H](CCC(=O)O)NC(=O)[C@H](C)NC(=O)[C@@H](NC(=O)C[C@H](O)[C@H](CC(C)C)NC(=O)[C@H](CC(N)=O)NC(=O)[C@@H](NC(=O)[C@H](CCC(=O)O)NC(=O)CNC(=O)[C@@H](CCCCN)NC(=O)CNC(=O)[C@H](CC(C)C)NC(=O)[C@@H]5CCCN5C(=O)[C@@H](CCCCN)NC(=O)[C@H](Cc5ccccc5)NC(=O)[C@H](Cc5ccc(O)cc5)NC(=O)[C@@H]5CCCN5C(=O)[C@@H](N)Cc5ccc(O)cc5)C(C)C)C(C)C)C(N)=O)CC[C@]4(C)[C@H]3CC[C@]12C |  |  | aqueous buffer | pH 6.5 | thermodynamic solubility | > 500 µg/mL |
| Cc1cc(-c2ccc(C(F)(F)F)cn2)[nH]c1C(=O)N[C@@H](CN)c1ncc(CO)s1 | Cf2Th-CCR5 | cell growth or viability, MTS |  | 48 h | CC50 | > 47 µM |
| CC1=NN(c2ccc(C)c(C)c2)C(=O)/C1=N\Nc1cccc(-c2cccc(C(=O)O)c2)c1O | LN-229 | cell growth or viability |  | 72 h | pIC50 | 4.52 to 4.70 |
| Cn1nc(C(F)(F)F)cc1-c1ccc(OCc2ccc(Cl)cc2)c(-c2cc(C(F)(F)F)cc(C(F)(F)F)c2)c1O |  | general toxicity | CD-1 mouse | oral | MTD | 240 mg/kg/day |
| CC1(C)CCC2(CC1)N[C@@H](C(=O)N[C@@H]1CC[C@@H](C(N)=O)OC1)[C@H](c1ccnc(Cl)c1F)[C@]21C(=O)Nc2cc(Cl)ccc21 | ABCB1 |  | Caco-2 | 100 µM, 2 h | efflux ratio | 1.31 |
| CC(C)S(=O)(=O)c1ccc(S(=O)(=O)N2CCC[C@@H](C(=O)N3CCC(F)(F)CC3)C2)cc1 |  | general toxicity | mouse | oral | MTD | 10 mg/kg |
| CC[C@@H]1CN(C(=O)NCC(F)(F)F)C[C@@H]1c1cnc2cnc3[nH]ccc3n12 |  |  | beagle dog, plasma | oral, 1 mg/kg, single dose | MRT(0-t) | 9.27 h |
| O=C1CC(N(CCc2ccccc2)C(=S)Nc2ccccc2)C(=O)N1c1ccc(Br)cc1 (stereo not drawn) | Jurkat | cell growth or viability, ATP luminescence |  | 18 h | CC50 | < 20 µM |
| O=C(CCCCCCC(=O)Nc1ccc(CC[18F])cc1)NO | LNCaP |  | male nude, tumour | intravenous, 30 min, tumour-bearing | tracer uptake | 2.8 %ID/g |
| C[C@]12CCCN1CC1=NNC(=O)c3cc(F)cc4[nH]c2c1c34 | ABCB1 |  | MDCK-MDR1 | 1 µM | Papp B→A | 36.4 ×10⁻⁶ cm/s |
| CC[C@H](C)[C@H](NC(=O)[C@H](Cc1ccccc1)NC(=O)[C@H](Cc1ccc(O)cc1)NC(=O)[C@@H]1CCCN1C(=O)[C@@H](N)Cc1ccc(O)cc1)C(=O)N1CCC[C@H]1C(=O)N[C@@H](CC(C)C)C(=O)NCC(=O)NCC(=O)N[C@H](CCCCN)C(=O)N[C@@H](CCC(=O)O)C(=O)N[C@H](C(=O)N[C@@H](CC(N)=O)C(=O)N[C@@H](CC(C)C)[C@@H](O)CC(=O)N[C@H](C(=O)N[C@@H](C)C(=O)N[C@@H](CCC(=O)O)C(=O)N1CCC[C@@H]1C(=O)N[C@@H](CCCCNC(=O)CCC(=O)O[C@H]1CC[C@@]2(C)C(=CC[C@H]3[C@@H]4CC[C@H]([C@H](C)CCCC(C)C)[C@@]4(C)CC[C@@H]32)C1)C(N)=O)C(C)C)C(C)C |  |  | aqueous buffer | pH 6.5 | thermodynamic solubility | < 1 µg/mL |
| COc1ccc(S(=O)(=O)ON=C2C=C(C)C(=O)C(C)=C2)cc1 | MIA PaCa-2 | cell growth or viability |  |  | CC50 | 21.7 µM |
